CHOP inh: inhibitors of CHOP promoter induction, primary screen, cell-based, unfolded protein response, luciferase reporter; inhibition, % at 10 µM; AID 2732, 2010; CHO-K1 CHOP-promoter luciferase, tunicamycin-induced, 15-18 h; hit rate 3.8% among 220,000;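 active means compounds that reduced the stress-induced luciferase reporter signal by more than about 70% of percent inhibition, limit read from the data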;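 further: 0% = tunicamycin plus vehicle and 100% = wells without tunicamycin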
p97 ATPase inh: inhibitors of human p97 ATPase, primary screen, biochemical; inhibition, % at 8 µM; recombinant p97 ATPase, Kinase-Glo ATP luminescence, 3 h; AID 1481, 2009; Transitional endoplasmic reticulum ATPase (Homo sapiens), P55072; hit rate 0.42% among 220,000; in the data active means inhibition above about 15%;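 further: 0% = DMSO vehicle and 100% = wells lacking enzyme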
Target sequence (P55072 whole entry, looked up): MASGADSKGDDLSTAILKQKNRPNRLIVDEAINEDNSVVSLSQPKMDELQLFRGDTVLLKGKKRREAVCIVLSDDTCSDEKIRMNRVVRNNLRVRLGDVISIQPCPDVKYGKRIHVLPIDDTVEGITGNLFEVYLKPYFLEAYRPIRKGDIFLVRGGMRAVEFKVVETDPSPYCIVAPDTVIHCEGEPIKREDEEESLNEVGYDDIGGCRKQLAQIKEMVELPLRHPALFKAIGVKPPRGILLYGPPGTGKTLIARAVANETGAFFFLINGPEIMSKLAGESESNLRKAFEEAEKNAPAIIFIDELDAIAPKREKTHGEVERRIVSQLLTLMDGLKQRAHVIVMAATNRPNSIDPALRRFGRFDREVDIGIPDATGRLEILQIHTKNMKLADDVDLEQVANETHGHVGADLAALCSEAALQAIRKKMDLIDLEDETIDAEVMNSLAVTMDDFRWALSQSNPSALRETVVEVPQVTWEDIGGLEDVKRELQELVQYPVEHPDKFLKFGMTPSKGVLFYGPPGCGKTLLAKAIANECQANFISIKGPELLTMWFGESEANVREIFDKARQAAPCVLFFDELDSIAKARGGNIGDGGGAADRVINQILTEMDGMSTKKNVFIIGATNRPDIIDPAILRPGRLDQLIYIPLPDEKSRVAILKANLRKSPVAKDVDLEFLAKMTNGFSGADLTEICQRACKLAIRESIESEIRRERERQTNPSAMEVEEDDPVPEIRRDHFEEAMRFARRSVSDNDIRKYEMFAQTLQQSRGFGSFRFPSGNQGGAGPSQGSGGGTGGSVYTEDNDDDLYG
CHOP UPR activ: activators of apoptotic CHOP UPR arm, primary screen, cell-based, CHO-CHOP luciferase reporter, luminescence, uHTS; UPR activation; percent of tunicamycin response over DMSO baseline; activation, % at 10 µM; hit rate 0.34% among 330,000; AID 449763, 2010;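 active means at 10 µM dose, activation of 40% or more, normalized to positive control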;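 further: 100% = tunicamycin at 10 µg/mL and 0% = DMSO alone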
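assay system = CHO CHOP reporter cells | amount = 500 CHO-CHOP cells per well | buffer or medium = F12 with 10% FBS | incubation = 16-18 h cell attachment, then 6 h compound exposure, 37 °C | detection = luminescence read with Steady-Glo | read-out = percent activation relative to tunicamycin control | controls = tunicamycin high control, DMSO low control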
UPR XBP1 act: activators of adaptive XBP1 UPR arm, primary screen, cell-based, CHO-XBP1 luciferase reporter, luminescence, uHTS; IRE1-XBP1 UPR activation; percent of tunicamycin response, DMSO as zero; activation, % at 20 µM; hit rate 0.33% among 330,000;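 active means versus positive control, 20 µM dose yields 30% or more activation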;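 further: 100% = tunicamycin at 10 µg/mL and 0% = DMSO only wells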
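Material: CHO cell line with stable XBP1 luciferase reporter; schedule: 16-18 h cell attachment at 37 °C, then 6 h compound exposure; signal: glow luminescence from Steady-Glo reagent; medium: serum-containing F12 medium, 10% FBS; benchmarks: tunicamycin 10 µg/mL and vehicle-only wells; read-out: percent activation relative to tunicamycin reference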
NS3 helicase inh: inhibitors of HCV NS3 helicase, primary screen, biochemical, Cy5 molecular beacon fluorescence. Hepatitis C virus NS3 helicase. NS3 helicase DNA unwinding. inhibition, % at 10.9 µM. hit rate 0.56% among 290,000;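 active means inhibition above the mean of all tested compounds plus 3 SD, set per campaign, cut at about 35% in these data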;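 further: 0% = DMSO wells and 100% = thioflavine S control wells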
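Measured by: Cy5 fluorescence, 0 and 60 min reads / Assay system: NS3 helicase fragment of HCV / Control set: low DMSO, high thioflavine S at 110 µM / Times: 1 h reaction at 25 °C, ATP-initiated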
M18AAP inhibitor: PfM18AAP inhibitors, malaria aminopeptidase, primary screen, biochemical, QFRET, recombinant enzyme | AID 1822, 2009 | hit rate 1.2% among 290,000 | H-Glu-NHMec fluorogenic cleavage | inhibition, % at 7.35 µM;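 active means inhibition above the campaign mean inhibition over all tested compounds plus 3 SD, cut at about 28% in these data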;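 further: 0% = plate median of test compound wells and 100% = 2 mM ZnCl2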
Numbers without * were called inactive; · = no result given. The list is not random: actives were taken first. Their share in the collection is about 4.5%.

SMILES | CHOP inh | p97 ATPase inh | CHOP UPR activ | UPR XBP1 act | NS3 helicase inh | M18AAP inhibitor
CCCN(CCC)c1nc2ccccc2nc1C(C#N)C(=O)OC(C)COC (stereo unspecified) | 87* | 1 | -10 | 2 | 34 | 15
CCOC(=O)C1Cc2c([nH]c3ccccc23)CN1 (stereo unspecified) | 38 | 1 | 3 | -1 | -5 | 5
c1ccc(-c2csc(Nc3ccc4c(c3)OCCO4)n2)cc1 | 90* | 3 | 3 | 0 | -13 | 19
Cc1ccc(-c2cc(-c3ccccc3)c3c(N)c(S(C)(=O)=O)sc3n2)cc1 | 2 | 1 | 2 | 1 | 5 | 8
CCc1ccc(O)c(N=Cc2cccc(C)c2O)c1 | 76* | 2 | 2 | 1 | 16 | 13
CCC(C(=O)Nc1nnc(-c2ccco2)s1)c1ccccc1 (stereo unspecified) | 75* | -2 | 1 | 2 | 4 | 3
COC(=O)/C=c1/s/c(=C(/C#N)C(=O)NCc2ccccc2)n(-c2ccccc2)c1=O | -57 | 2 | -2 | 0 | 3 | 14
CCOC(=O)N1CCN(S(=O)(=O)c2cc(OCC(=O)NC3CCCCC3)c(C)cc2Cl)CC1 | 75* | -3 | 2 | 2 | -8 | -1
O=C(Nc1ccccc1)Nc1cccc(C(F)(F)F)c1 | 32 | -3 | 1 | 8 | -6 | 6
Cc1ccc2[nH]c(C)c(CCNC(=O)c3c(N)no[n+]3[O-])c2c1 | 13 | 2 | -1 | 0 | -7 | 3
O=C(CNC(=O)c1ccc(Cl)c([N+](=O)[O-])c1)OC1CCCCC1=O (stereo unspecified) | · | · | -1 | -2 | · | ·
O=C(NCC1CCCCC1)c1ccc(F)cc1Cl | · | · | 4 | 0 | 7 | -4
CCCN(CCC)CCCNC(=O)c1cc2c(=O)[nH]c3ccccc3c2s1 | · | · | 0 | -4 | 1 | 4
O=C1CC2(CCCCC2)Oc2ccccc21 | · | · | -2 | 1 | · | ·
O=S(=O)(Nc1cccc(S(=O)(=O)N2CCCC2)c1)c1ccccc1F | · | · | -3 | -1 | · | ·
Cc1ccccc1-c1nc2cc(NC(=O)C3CC3)ccc2o1 | · | · | 6 | 1 | -4 | 2
C=CCOc1ccccc1C(=O)/C=C1/C(=O)Nc2ccccc21 | · | · | 152* | -10 | -30 | 31*
COc1ccc(-c2nc3ccccc3c(=O)n2O)cc1 | · | · | 0 | -1 | 5 | 0
CCOc1ccc(C(=O)OCC(=O)Nc2cc(C)on2)cc1OCC | 27 | 1 | -2 | -1 | 4 | -3
CCC(CC)c1nnc(NC(=O)c2cc(C(=O)OC)cc([N+](=O)[O-])c2)s1 | 9 | 0 | 7 | 14 | 1 | 30*
CCCCOC(=O)Nc1ccc(C(=O)OCCC)cc1 | 86* | -1 | 2 | 2 | -8 | -4
CCOc1ccc2cc(C3CC(c4ccco4)=NN3S(C)(=O)=O)c(Cl)nc2c1 (stereo unspecified) | 17 | 5 | -3 | 0 | 7 | 3
C/C(=N\NC(=O)c1ccccc1NC(=O)c1ccc(Cl)cc1)c1ccncc1 | 72* | -57 | -9 | -6 | 0 | 2
COc1ccc(C(=O)/C=C/C(=O)N(CC(=O)NC2CCCCC2)Cc2ccccc2)c(O)c1 | 108* | 3 | · | · | 3 | 1
Cc1ccccc1Cn1c(=O)n(CCC(=O)NCc2ccc3c(c2)OCO3)c(=O)c2ccccc21 | 87* | 2 | 1 | -2 | 1 | 9
SMILES | CHOP inh | p97 ATPase inh | CHOP UPR activ | UPR XBP1 act | NS3 helicase inh | M18AAP inhibitor
COc1ccc(-n2c(=O)/c(=C\c3cccs3)s/c2=C(/C#N)C(=O)N2CCN(C)CC2)cc1 | 90* | 1 | -1 | -2 | -17 | 4
O=C(COc1ccc(Cl)cc1Cl)Nc1c(-c2cccs2)nc2ccccn12 | 85* | 5 | 2 | 2 | 5 | 1
COc1ccc(N2CSC3=C(C#N)C(c4cc(OC)c(OC)cc4OC)CC(=O)N3C2)c(OC)c1 (stereo unspecified) | -44 | -2 | -1 | -2 | 66* | 23
COc1ccc(C2/C=C\CN(C(=O)Nc3ccc(C(F)(F)F)cc3)CC(=O)N2Cc2ccc(F)cc2)cc1 (stereo unspecified) | 75* | · | 5 | -5 | · | ·
COc1cccc(CSc2nnc(-c3ccncc3)n2N)c1 | · | · | 0 | 2 | -3 | 5
Cc1cc(N2CCN(c3ccccc3)CC2)nc(-c2ccccc2O)n1 | -1 | 1 | 0 | -2 | -9 | 3
COc1ccccc1-c1cc(C(F)(F)F)nc(S(=O)(=O)CCCC(=O)O)n1 | -33 | 0 | -2 | -4 | -7 | -49
CC(=O)c1ccc(N2C(=O)CC(N3CCN(S(=O)(=O)c4ccc(C)c(C)c4)CC3)C2=O)cc1 (stereo unspecified) | · | · | 4 | 2 | · | ·
Cc1c(N=Cc2cc(Br)cc(Br)c2O)cccc1C(=O)O | 41 | 1 | -2 | -6 | 20 | 34*
CC1CCc2c(sc(NC(=O)CSc3ncn[nH]3)c2C#N)C1 (stereo unspecified) | 85* | 8 | -8 | -9 | -2 | 11
CCCN(C(=O)c1cc2c(s1)CCC2)c1c(N)n(Cc2ccccc2)c(=O)[nH]c1=O | 4 | 1 | 0 | -1 | 17 | -8
CC(C)(C)C1CCC2(CC1)CC(=O)c1ccccc1O2 (stereo unspecified) | 74* | · | 0 | -1 | · | ·
O=C1c2ccccc2C(=O)N1c1cccc(-c2nc3ccccc3o2)c1 | 60 | 4 | 0 | -4 | 0 | 2
COc1ccc(-c2ccc(C#N)c(OC)n2)cc1 | 35 | 7 | 1 | -1 | -7 | -2
Cc1cccc(OCCn2nc(C(=O)O)c3ccccc3c2=O)c1 | 85* | -7 | -3 | -2 | -2 | -7
COc1ccc(-c2ccc(C(c3c(C)[nH][nH]c3=O)c3c(C)[nH][nH]c3=O)o2)c([N+](=O)[O-])c1 | -39 | 15* | 2 | -2 | 4 | 16
CCN(CC)S(=O)(=O)c1ccc2[nH]c(=O)cc(C(=O)Nc3ccccc3N3CCCC3)c2c1 | · | · | 0 | -4 | -1 | 5
Cc1ccc(-c2nc3ccccc3nc2-c2ccccc2)cc1 | · | · | 3 | -3 | 0 | -13
COc1ccc(-c2nc(-c3ccccc3)c(-c3cc([N+](=O)[O-])ccc3C)[nH]2)cc1O | 74* | -1 | 15 | -7 | -17 | -9
S=C(c1ccc(Br)cc1)N1CCCC1 | · | · | 2 | -6 | -3 | -10

Assay outcomes from PubChem.
